# According to ChEMBL document CHEMBL2150948, “Quinolinyl Pyrimidines: Potent Inhibitors of NDH-2 as a Novel Class of Anti-TB Agents” (ACS Med Chem Lett, 2012):
# pIC50: −log10 of the molar value.
# What was measured:
# [1] = test system: Mycobacterium tuberculosis; assay: Antimycobacterial activity against Mycobacterium tuberculosis assessed as growth inhibition after 5 days by MABA/resazurin assay; format: functional; conditions: 120 h
# [2] = Inhibition of Mycobacterium tuberculosis NDH-2 by UV spectrophotometry
# In short: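 Purified Mtb NDH-2 at 1 nM in 50 mM Hepes-NaOH pH 7.5 with 100 mM NaCl, 0.008% Brij-35 and 300 μM NADH; reaction started with 50 μM menadione, run 1 h at 37 °C. NADH oxidation followed as fall in absorbance at 340 nm. Screening at 20 μM, then concentration-response for IC50.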
# [3] = Solubility of the compound in 0.1 M phosphate buffer after 24 hrs by UV/MS analysis; format: physicochemical
# In short: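 Solubility measured in presence of 2% (v/v) DMSO.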
# [4] = Partition coefficient, log D of the compound; format: physicochemical; conditions: octanol/water
# [5] = Fraction unbound in plasma at 20 uM after 18 hrs by equilibrium dialysis method; format: ADME, cell-free
# [6] = Toxicity in RBC assessed as hemolysis; format: cell-based; conditions: erythrocyte
# Saccharomyces cerevisiae = assay: Antimicrobial activity against Saccharomyces cerevisiae; format: organism-based
# [7] = Intrinsic clearance in mouse microsomes assessed per mg protein at 100 uM by HPLC analysis; format: ADME, Microsome
SMILES,MIC [1] [µM],pIC50 [2],solubility at 24 h [3] [µM],logD [4],"fraction unbound at 18 h, 20 µM [5]",MHC [6] [µg/mL],MIC (Saccharomyces cerevisiae) [µg/mL],microsomal CLint at 100 µM [7] [µL/min/mg]
Cc1cccc(-c2cc(Nc3ccc4nccc(N)c4c3)nc(N)n2)c1,48.9,4.97,–,–,–,–,–,–
Nc1nc(Nc2ccc3nc(-c4ccc(F)cc4)cc(N)c3c2)cc(-c2ccccc2)n1,1.67,7.14,–,–,–,–,–,–
Nc1nc(Nc2cnc3ccccc3c2)cc(-c2cccc(Cl)c2)n1,> 73,5.24,–,–,–,–,–,–
Cc1cc(Nc2ccc3nc(C)ccc3c2)nc(C)n1,> 121,< 4.00,–,–,–,–,–,–
Cc1cc(Nc2ccc3nc(-c4ccc(F)cc4)cc(N)c3c2)nc(N)n1,22.2,6.22,–,–,–,–,–,–
COc1ccccc1-c1cc(Nc2ccc3nc(-c4ccc(F)cc4)cc(N)c3c2)nc(N)n1,4.42,> 6.21,–,–,–,–,–,–
Nc1nc(Nc2cnc3ccccc3c2)cc(-c2ccc(C(F)(F)F)cc2)n1,66.6,5.69,–,–,–,–,–,–
Nc1nc(Nc2ccc3nc(-c4ccc(F)cc4)cc(N)c3c2)cc(-c2ccc(Cl)cc2)n1,1.91,7.37,6,3,0.008,> 32,> 32,13.4
Nc1nc(Nc2ccc3nc(-c4ccc(F)cc4)cc(N)c3c2)cc(-c2cccc(Cl)c2)n1,2.19,7.30,15,3.06,–,> 32,> 32,–
COc1cccc(-c2cc(N)c3cc(Nc4cc(-c5ccc(Cl)cc5)nc(N)n4)ccc3n2)c1,2.13,> 6.59,–,–,–,–,–,–
CC(C)c1cc(Nc2ccc3nc(-c4ccc(F)cc4)cc(N)c3c2)nc(N)n1,7.28,5.83,–,–,–,–,–,–
Nc1nc(Nc2ccc3nc(-c4ccc(F)cc4)cc(N)c3c2)cc(-c2ccccc2F)n1,3.21,6.73,–,–,–,–,–,–
Nc1nc(Nc2ccc3nc(-c4ccc(F)cc4)cc(N)c3c2)cc(-c2ccc(C(F)(F)F)cc2)n1,2.88,7.09,2450,2.16,–,> 32,> 32,< 4
Nc1nc(Nc2ccc3nc(-c4ccc(F)cc4)cc(N)c3c2)cc(-c2ccccn2)n1,9.45,6.88,–,–,–,–,–,–
Nc1nc(Nc2ccc3nc(-c4ccc(F)cc4)cc(N)c3c2)cc(-c2ccc(F)cc2)n1,1.14,7.28,12,3.06,0.0249,> 32,> 32,–
Cn1ccc(-c2cc(Nc3ccc4nc(-c5ccc(F)cc5)cc(N)c4c3)nc(N)n2)n1,53.1,5.86,–,–,–,–,–,–
Cc1cccc(-c2cc(Nc3ccc4nc(-c5ccc(F)cc5)cc(N)c4c3)nc(N)n2)c1,< 0.81,7.02,70,3.18,0.0144,> 32,> 32,–
CCc1cc(Nc2ccc3nc(-c4ccc(F)cc4)cc(N)c3c2)nc(N)n1,15.1,5.62,–,–,–,–,–,–
